Test results from article PMC9283749 (Clinical and Translational Science, 2022).
Values after ≈ are worked out from the molar mass of the structure shown. “Also recorded” adds a separate entry of the source.

Columns and labels:
Porcupine = conditions: read-out: in vitro cellular IC50 for Porcupine; cited from earlier work
CYP3A4 = conditions: cited from earlier work
[1] = Simulated steady-state PK from the PopPK model; type: in vivo, human
Outline: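 Steady-state C1D15 plasma profiles simulated from the final population PK model in 200–500 hypothetical patients per continuous once-daily dosing scenario. Cmin, Cmax and AUC24h derived from the simulated profiles.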

[2] = system: patients with advanced solid tumors; conditions: cited from earlier work
[3] = system: patients with advanced solid tumors; assay: Phase I first-in-human study, safety and antitumor activity; type: in vivo
Outline: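 Patients with advanced solid tumours. Without run-in, patients got 5, 7.5, 10, 15, 20, 22.5 or 30 mg continuous q.d.; 30 or 45 mg intermittent q.d. (4 days on/3 off); or 5 mg continuous b.i.d. Adverse events were graded by CTCAE v4.03.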

Population PK modeling = type: in vivo, human; conditions: patients, 5-45 mg oral
Outline: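 Pooled 1098 plasma concentrations from 66 patients across 10 oral regimens, measured by LC-MS/MS (LLOQ 1.0 ng/ml). Serial sampling to 24 h on C1D1 and C1D15, plus predose troughs. Two-compartment model with first-order absorption, lag time and linear clearance, fitted in log domain by FOCE in NONMEM. Log-normal interindividual variability on Ka, CL, Vc, CLd, Vp and Tlag; baseline covariates screened.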

[4] = cited from earlier work
CYP3A = conditions: in vitro; cited from earlier work
[5] = system: skin AXIN2 mRNA expression; assay: Exposure-response analysis for biomarker; type: in vivo; conditions: Homo sapiens, read-out: WNT974 concentration resulting in 50% Emax (EC50), skin AXIN2 reduction, estimated mean (90% prediction interval)
[6] = system: xenograft and Wnt ligand-driven mouse tumor models; conditions: cited from earlier work
[7] = cited from earlier work; remark: listed apart in the source

Cc1cc(-c2ncc(CC(=O)Nc3ccc(-c4cnccn4)cn3)cc2C)ccn1 [WNT974]
IC50 (Porcupine): 400 pM
metabolism (CYP3A4): extensively metabolized, primarily by CYP3A4
Predicted steady-state AUC24h, mean (90% confidence interval) ([1]; 5 mg q.d.): 233 (133–445) ng h/ml
Predicted steady-state Cmax, mean (90% confidence interval) ([1]; 5 mg q.d.): 28.1 (13.7–59.1) ng/ml
Predicted steady-state Cmin, mean (90% confidence interval) ([1]; 5 mg q.d.): 2.83 (0.835–8.02) ng/ml
Predicted steady-state AUC24h, mean (90% confidence interval) ([1]; 10 mg q.d.): 468 (254–880) ng h/ml
Predicted steady-state Cmax, mean (90% confidence interval) ([1]; 10 mg q.d.): 55.7 (26.1–109) ng/ml
Predicted steady-state Cmin, mean (90% confidence interval) ([1]; 10 mg q.d.): 5.78 (1.66–16.3) ng/ml
Predicted steady-state AUC24h, mean (90% confidence interval) ([1]; 15 mg q.d.): 699 (394–1294) ng h/ml
Predicted steady-state Cmax, mean (90% confidence interval) ([1]; 15 mg q.d.): 80.6 (41.7–166) ng/ml
Predicted steady-state Cmin, mean (90% confidence interval) ([1]; 15 mg q.d.): 8.21 (2.60–24.3) ng/ml
patients with dysgeusia (most common adverse event) ([2]; FIH study): ~ 50 % of patients
best response: patients with stable disease ([2]; dose-expansion part of the single-agent study): 16 % of patients
maximum tolerated dose (MTD) ([3]; dose-escalation part, 5-45 mg): not established
antitumor activity in patients ([3]; dose-escalation study): limited antitumor activity
Absorption lag time (Tlag), population estimate (%RSE) (Population PK modeling): 0.412 (3.2) h
Apparent central clearance (CL/F), population estimate (%RSE) (Population PK modeling): 20.7 (3.9) L/h
Central volume of distribution (Vc), population estimate (%RSE) (Population PK modeling): 138 (2.0) L
Distribution clearance (CLd), population estimate (%RSE) (Population PK modeling): 7.11 (9.4) L/h
Peripheral volume of distribution (Vp), population estimate (%RSE) (Population PK modeling): 260 (9.4) L
Absorption rate constant (Ka), population estimate (%RSE) (Population PK modeling; 66 patients): 1.60 (17.0) 1/h
mean unbound Cmin ([4]; C1D15, continuous q.d. dose of 5-30 mg): 1.1 to 7.6 nM
dose proportionality of exposure ([4]; dose range 5-45 mg): dose proportional
mean t1/2 ([4]; patients, oral administration): 5 to 8 h
median Tmax ([4]; patients, oral administration): 1 to 3 h
CYP3A inhibition (CYP3A): moderate reversible inhibitor
EC50 [5]: 0.45 ng/mL (≈ 1.14 nM)
antitumor activity ([6]; preclinical tumor models): exhibited antitumor activity; also recorded: potent antitumor activity
AXIN2 mRNA expression in tumors ([6]; xenograft and Wnt ligand-driven mouse tumor models): reduction of AXIN2 mRNA expression in tumors
elimination half-life (t1/2) ([7]; all the animal species (mouse, rat, dog)): 0.6 to 2.2 h
oral bioavailability ([7]; mouse, rat, and dog): 60–100%
